The full list was thinned out, with hits kept by preference.
VLA-4 inh: inhibition in a human VLA-4 binding assay; inhibition, % (about 7 µM as worked out from the volumes in the protocol); VLA-4 expressing cells, ligand binding flow cytometry; P13612; 330,000 compounds, 0.2% hits; in the data active = inhibition above about 50%
Target sequence (P13612 whole entry, looked up): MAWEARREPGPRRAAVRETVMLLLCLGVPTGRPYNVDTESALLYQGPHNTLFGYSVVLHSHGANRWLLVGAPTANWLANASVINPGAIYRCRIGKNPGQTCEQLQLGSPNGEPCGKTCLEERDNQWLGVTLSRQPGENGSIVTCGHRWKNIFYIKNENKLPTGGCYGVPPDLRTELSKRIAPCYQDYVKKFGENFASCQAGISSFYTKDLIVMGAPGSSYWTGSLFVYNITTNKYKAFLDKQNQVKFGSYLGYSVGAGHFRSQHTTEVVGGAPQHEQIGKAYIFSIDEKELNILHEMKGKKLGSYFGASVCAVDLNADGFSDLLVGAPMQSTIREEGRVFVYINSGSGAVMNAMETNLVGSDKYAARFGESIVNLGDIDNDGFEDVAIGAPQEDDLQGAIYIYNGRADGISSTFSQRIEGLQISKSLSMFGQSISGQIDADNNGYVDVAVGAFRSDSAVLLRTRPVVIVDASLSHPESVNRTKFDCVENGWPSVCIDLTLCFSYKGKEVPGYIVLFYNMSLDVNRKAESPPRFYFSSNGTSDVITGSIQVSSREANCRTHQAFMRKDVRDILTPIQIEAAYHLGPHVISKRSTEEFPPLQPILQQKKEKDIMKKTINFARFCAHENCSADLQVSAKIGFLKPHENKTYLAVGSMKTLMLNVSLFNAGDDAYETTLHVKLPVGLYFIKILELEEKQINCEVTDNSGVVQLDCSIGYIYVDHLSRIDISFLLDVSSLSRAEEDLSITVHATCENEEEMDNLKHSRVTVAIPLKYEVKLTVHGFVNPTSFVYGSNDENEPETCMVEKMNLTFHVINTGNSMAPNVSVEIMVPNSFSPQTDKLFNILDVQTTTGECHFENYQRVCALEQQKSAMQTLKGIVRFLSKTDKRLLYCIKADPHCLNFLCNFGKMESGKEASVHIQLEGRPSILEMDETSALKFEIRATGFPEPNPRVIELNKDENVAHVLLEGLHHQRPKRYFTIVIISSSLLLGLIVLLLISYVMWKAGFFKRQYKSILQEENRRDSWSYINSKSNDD
XBP1 UPR activ: activators of adaptive arm of unfolded protein response (XBP1). CHO-XBP1 luciferase reporter, IRE1-XBP1 UPR activation, luminescence; percent of tunicamycin response, DMSO as zero. activation, % at 20 µM. 330,000 compounds, 0.33% hits;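 active = versus positive control, 20 µM dose yields 30% or more activation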
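incubation = overnight seeding at 37 °C, 6 h compound treatment at 37 °C | assay system = CHO-XBP1 cells stably carrying IRE1-XBP1-driven luciferase reporter | input = 1000 cells per well | detection = luciferase luminescence | dosing = single point, 20 µM final compound, 1% DMSO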
CHOP inhibitor: blocks CHOP induction under ER stress; inhibition, % at 10 µM; 220,000 compounds, 3.8% hits; AID 2732; CHO-K1 CHOP-promoter luciferase, tunicamycin-induced, 15-18 h;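 active = compounds that reduced the stress-induced luciferase reporter signal by more than about 70% of percent inhibition, limit read from the data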
CHOP UPR activ: apoptotic UPR (CHOP) activation; CHO-CHOP luciferase reporter, luminescence; percent of tunicamycin response over DMSO baseline; 330,000 compounds, 0.34% hits; activation, % at 10 µM;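 active = at 10 µM dose, activation of 40% or more, normalized to positive control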
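System: CHO CHOP reporter cells. Amount: 500 cells per well. Buffer or medium: F12 medium, 10% FBS. Compound dosing: one dose, 10 µM in 0.5% DMSO. Incubation: 6 h compound exposure at 37 °C after overnight seeding. Technique: Steady-Glo luciferase luminescence. Benchmarks: tunicamycin and DMSO controls.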
Beta2AR agonist: activates human beta-2 adrenergic receptor causing internalization. P07550. Am2.2-beta2AR cells, FAP receptor internalization, flow cytometry. response, % (no concentration beside the values). 340,000 compounds, 0.43% hits;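 active = response above a set limit, near 3 SD of response in nonfluorescent compounds, cut at about 42% in these data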
CHOP UPR conf: apoptotic UPR (CHOP) activation, confirmed; activation, % at 10 µM; 1,000 compounds, 64% hits; shares compounds with CHOP UPR activ; CHO-CHOP cells, CHOP-luciferase reporter luminescence; percent of tunicamycin response, DMSO as zero; in the data active = activation above about 33%
A number is an active result.

For CN1CCC(NC(=S)NC2CC2)CC1 the results were VLA-4 inh inactive, XBP1 UPR activ inactive, CHOP inhibitor inactive, CHOP UPR activ 87.5, Beta2AR agonist inactive and CHOP UPR conf inactive.
CCCCOC(=O)/C=C\C(=O)NC(N)=O was read as VLA-4 inh inactive, XBP1 UPR activ inactive, CHOP inhibitor inactive, CHOP UPR activ 88.1, Beta2AR agonist inactive and CHOP UPR conf 121.2.
Screening O=C(N/N=C/c1ccccn1)c1sc2ccccc2c1Cl returned VLA-4 inh inactive, XBP1 UPR activ inactive, CHOP inhibitor inactive, CHOP UPR activ 179, Beta2AR agonist inactive and CHOP UPR conf 104.
O=C(NN1C(=O)c2ccccc2NC1c1ccccn1)c1ccccc1 (stereo not drawn) was read as VLA-4 inh inactive, XBP1 UPR activ inactive, CHOP inhibitor inactive, CHOP UPR activ inactive and Beta2AR agonist inactive.
`C=C(C(=O)c1ccccc1)C(C(=C)C(=O)c1ccccc1)c1ccc(OC)cc1` gave VLA-4 inh inactive, XBP1 UPR activ inactive, CHOP inhibitor inactive, CHOP UPR activ 62, Beta2AR agonist inactive and CHOP UPR conf 65.
`Cc1cc(C(=O)COc2ccccc2C(N)=O)c(C)n1CC1CCCO1` (stereo not drawn) gave VLA-4 inh inactive, XBP1 UPR activ inactive, CHOP inhibitor inactive, CHOP UPR activ inactive and Beta2AR agonist inactive.
`O=C(NN1C(=O)/C(=C\c2cccnc2)SC1=S)c1ccco1` gave VLA-4 inh inactive, XBP1 UPR activ inactive, CHOP inhibitor inactive, CHOP UPR activ inactive and Beta2AR agonist inactive.
`CCOC(=O)c1cc(-c2ccc(/C=C3/C(=O)N(c4ccc(C(=O)O)cc4)N=C3C)o2)ccc1Cl` gave VLA-4 inh inactive, XBP1 UPR activ inactive, CHOP UPR activ 87, Beta2AR agonist inactive and CHOP UPR conf 135.
For CCc1cccc2c(C(=O)CCl)c[nH]c12 the results were VLA-4 inh inactive, XBP1 UPR activ inactive, CHOP inhibitor inactive, CHOP UPR activ 84, Beta2AR agonist inactive and CHOP UPR conf 66.
For C1=CC2=NC34CCCCC3CC3=C(CCCC3)N4C2=CC1=NC1CCCCC1 (stereo not drawn) the results were VLA-4 inh inactive, XBP1 UPR activ inactive, CHOP UPR activ 48.5, Beta2AR agonist inactive and CHOP UPR conf inactive.
Screening Cc1c(C#N)c(NC(=O)CCl)n(Cc2ccccc2)c1C returned VLA-4 inh inactive, XBP1 UPR activ inactive, CHOP inhibitor inactive, CHOP UPR activ 113, Beta2AR agonist inactive and CHOP UPR conf 57.
`O=c1c2c3c(sc2ncn1/N=C/c1ccc([N+](=O)[O-])o1)CCCC3` gave VLA-4 inh inactive, XBP1 UPR activ inactive, CHOP inhibitor inactive, CHOP UPR activ 213, Beta2AR agonist inactive and CHOP UPR conf 195.
O=C(Nc1cc([N+](=O)[O-])ccc1F)c1ccc2c(c1)OCCO2 was read as VLA-4 inh inactive, XBP1 UPR activ inactive, CHOP inhibitor inactive, CHOP UPR activ 99, Beta2AR agonist inactive and CHOP UPR conf inactive.
Screening O=C(N/N=C/c1ccccn1)c1cc(-c2ccc(Br)cc2)nc2ccccc12 returned VLA-4 inh inactive, XBP1 UPR activ inactive, CHOP inhibitor inactive, CHOP UPR activ 331, Beta2AR agonist inactive and CHOP UPR conf 265.
For CC(C)c1nnc(NC(=O)c2nc(S(=O)(=O)Cc3ccccc3F)ncc2Cl)s1 the results were VLA-4 inh inactive, XBP1 UPR activ inactive, CHOP UPR activ 55.8 and CHOP UPR conf inactive.
`O=C(O)CC1CCC(=C(Cl)Cl)C1` (stereo not drawn) gave VLA-4 inh inactive, XBP1 UPR activ inactive, CHOP inhibitor 79, CHOP UPR activ 46, Beta2AR agonist inactive and CHOP UPR conf 65.
COc1c(Cl)cc(Cl)cc1/C=C/C(=O)c1ccc(NC(=O)c2cccs2)cc1 was read as VLA-4 inh inactive, XBP1 UPR activ inactive, CHOP inhibitor inactive, CHOP UPR activ 54.7, Beta2AR agonist inactive and CHOP UPR conf 247.0.
CCOCC(=O)Nc1nc2ccc(C)cc2s1 was read as VLA-4 inh inactive, XBP1 UPR activ inactive, CHOP inhibitor inactive, CHOP UPR activ inactive and Beta2AR agonist inactive.
`COc1ccc(OC)c(CCNC(=O)C(C)n2nc(C)c3c(C)n(-c4ccc(C)cc4)nc3c2=O)c1` (stereo not drawn) gave VLA-4 inh inactive, XBP1 UPR activ inactive, CHOP UPR activ inactive and Beta2AR agonist inactive.
For O=C(N/N=C/c1ccc(O)c(O)c1)NC12CC3CC(CC(C3)C1)C2 the results were VLA-4 inh inactive, XBP1 UPR activ 41.7, CHOP UPR activ 144.8, Beta2AR agonist inactive and CHOP UPR conf 157.5.
For Brc1ccccc1CN1CCN(Cc2c[nH]c3ccccc23)CC1 the results were VLA-4 inh inactive, XBP1 UPR activ inactive, CHOP UPR activ 41.5, Beta2AR agonist inactive and CHOP UPR conf 153.4.
`CC(Sc1ccccc1)C(=O)N1CCN(S(=O)(=O)c2ccc(Cl)cc2)CC1` (stereo not drawn) gave VLA-4 inh inactive, XBP1 UPR activ inactive, CHOP UPR activ inactive and Beta2AR agonist inactive.
Screening CCOc1ccc(C(C)=O)cc1COC(=O)CCc1cc(OC)c(OC)c(OC)c1 returned VLA-4 inh inactive, XBP1 UPR activ inactive, CHOP UPR activ inactive and Beta2AR agonist inactive.
`CCCN1C/C(=C/c2ccc3c(c2)OCO3)C(=O)/C(=C/c2ccc3c(c2)OCO3)C1` gave VLA-4 inh inactive, XBP1 UPR activ inactive, CHOP inhibitor 97.2, CHOP UPR activ 54.6, Beta2AR agonist inactive and CHOP UPR conf 115.4.
For O=C(CCc1nnc(C2(c3ccc(Cl)cc3)CCC2)o1)N1CCCC(O)C1 (stereo not drawn) the results were VLA-4 inh inactive, XBP1 UPR activ inactive, CHOP UPR activ inactive and Beta2AR agonist inactive.
Screening CSc1nnc(NC(=O)c2nc(S(=O)(=O)Cc3ccccc3F)ncc2Cl)s1 returned VLA-4 inh inactive, XBP1 UPR activ inactive, CHOP UPR activ 43.8, Beta2AR agonist inactive and CHOP UPR conf 77.2.
Screening CC(=O)N1CCc2cc(S(=O)(=O)NCCC(=O)N3CCN(Cc4ccccc4)CC3)ccc21 returned VLA-4 inh inactive, XBP1 UPR activ inactive, CHOP inhibitor inactive, CHOP UPR activ inactive and Beta2AR agonist inactive.
For Cc1ccnc(NC(=O)CCC(=O)N(CC(=O)NC(C)(C)C)c2ccc(F)c(Cl)c2)c1 the results were VLA-4 inh inactive, XBP1 UPR activ inactive, CHOP inhibitor inactive, CHOP UPR activ inactive and Beta2AR agonist inactive.
Screening Oc1ccc(/C=N/Nc2ccnc3cc(Cl)ccc23)cc1O returned VLA-4 inh inactive, XBP1 UPR activ inactive, CHOP inhibitor inactive, CHOP UPR activ 193, Beta2AR agonist inactive and CHOP UPR conf 151.
O=C(N/N=C/c1cccc2nccnc12)c1ccccc1O was read as VLA-4 inh inactive, XBP1 UPR activ inactive, CHOP inhibitor inactive, CHOP UPR activ inactive and Beta2AR agonist inactive.
COC(=O)C1=C(C)N(Cc2ccccc2)C(=NCC(C)C)N[C@H]1c1cccc(C(F)(F)F)c1 was read as VLA-4 inh inactive, XBP1 UPR activ inactive, CHOP UPR activ inactive and Beta2AR agonist inactive.

Assay outcomes as filed in PubChem BioAssay.
